Assay results reported in ChEMBL document CHEMBL5608187, “Discovery of pyridoquinoxaline-based new P-gp inhibitors as coadjutant against Multi Drug Resistance in cancer” (Eur J Med Chem, 2024).

Experiments:
Assay type in all cases: cell-based; call rule not given here
[1] = molecular target: T1, ATP-dependent translocase ABCB1 (Homo sapiens, UniProt P08183); test: Inhibition of P-gp in human A498 cells assessed as increase in green fluorescence intensity at 0.1 to 10 uM incubated for 15 mins followed by incubation with EFFLUX-ID Green Detection Reagent and Hoeschst-33342 dye and measured after 30 mins by fluorescence analysis; conditions: a498, 0.25 h, dose 0.1-10 µM
T1 sequence (P08183 whole entry): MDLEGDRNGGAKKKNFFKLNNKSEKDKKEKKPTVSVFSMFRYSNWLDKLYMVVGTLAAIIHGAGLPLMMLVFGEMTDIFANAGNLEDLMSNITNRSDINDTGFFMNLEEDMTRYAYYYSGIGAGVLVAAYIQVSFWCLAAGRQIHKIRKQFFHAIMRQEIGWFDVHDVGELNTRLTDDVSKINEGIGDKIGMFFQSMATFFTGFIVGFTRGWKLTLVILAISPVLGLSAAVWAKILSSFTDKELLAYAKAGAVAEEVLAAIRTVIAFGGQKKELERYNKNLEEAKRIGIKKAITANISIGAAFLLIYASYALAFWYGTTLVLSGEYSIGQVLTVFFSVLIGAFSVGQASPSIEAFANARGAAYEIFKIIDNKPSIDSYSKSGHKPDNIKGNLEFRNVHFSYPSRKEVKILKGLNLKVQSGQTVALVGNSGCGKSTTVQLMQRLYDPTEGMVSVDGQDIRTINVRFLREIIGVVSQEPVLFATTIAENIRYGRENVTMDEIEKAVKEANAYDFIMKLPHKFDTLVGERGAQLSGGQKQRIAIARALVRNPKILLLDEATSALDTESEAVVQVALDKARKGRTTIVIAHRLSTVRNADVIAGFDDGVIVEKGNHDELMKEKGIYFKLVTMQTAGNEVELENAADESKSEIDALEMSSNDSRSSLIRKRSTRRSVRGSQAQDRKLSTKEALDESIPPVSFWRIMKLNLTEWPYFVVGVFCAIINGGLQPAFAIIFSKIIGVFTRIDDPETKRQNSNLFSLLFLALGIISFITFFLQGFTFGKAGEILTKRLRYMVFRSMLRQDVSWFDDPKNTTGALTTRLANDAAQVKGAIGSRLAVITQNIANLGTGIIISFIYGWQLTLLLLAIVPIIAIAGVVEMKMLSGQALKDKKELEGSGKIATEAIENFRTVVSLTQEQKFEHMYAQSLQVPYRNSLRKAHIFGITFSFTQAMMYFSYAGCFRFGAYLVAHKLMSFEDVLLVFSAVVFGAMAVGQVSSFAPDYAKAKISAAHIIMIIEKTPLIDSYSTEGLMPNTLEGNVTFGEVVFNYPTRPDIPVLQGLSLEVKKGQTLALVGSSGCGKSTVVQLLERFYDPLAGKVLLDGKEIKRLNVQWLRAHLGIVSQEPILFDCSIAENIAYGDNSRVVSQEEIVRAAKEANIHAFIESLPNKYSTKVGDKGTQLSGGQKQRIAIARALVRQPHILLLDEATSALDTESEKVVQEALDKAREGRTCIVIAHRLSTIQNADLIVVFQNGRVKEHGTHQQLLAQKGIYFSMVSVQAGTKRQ
How it was run: (§1)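 5000 cells/well in phenol-red-free medium plated 24 h before; compounds 0.1, 1, 10 µM for 15 min, then EFLUXX-ID Green reagent (1:200) plus Hoechst-33342 1 µg/mL, 30 min 37 °C. Widefield imaging; median green intensity from 250 cells per well normalized to untreated wells. Mean ± SD of three wells; one-tailed t-test.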

[2] = molecular target: T1, ATP-dependent translocase ABCB1; test: Inhibition of P-gp in human CAKI-2 cells assessed as increase in green fluorescence intensity at 0.1 to 10 uM incubated for 15 mins followed by incubation with EFFLUX-ID Green Detection Reagent and Hoeschst-33342 dye and measured after 30 mins by fluorescence analysis; conditions: caki-2, 0.25 h, dose 0.1-10 µM; how it was run: as §1
[3] = molecular target: T1, ATP-dependent translocase ABCB1; test: Inhibition of P-gp in human HT1197 cells assessed as increase in green fluorescence intensity at 0.1 to 10 uM incubated for 15 mins followed by incubation with EFFLUX-ID Green Detection Reagent and Hoeschst-33342 dye and measured after 30 mins by fluorescence analysis; conditions: ht1197, 0.25 h, dose 0.1-10 µM; how it was run: as §1
[4] = molecular target: T1, ATP-dependent translocase ABCB1; test: Inhibition of P-gp in human HCT-15 cells assessed as increase in green fluorescence intensity at 0.1 to 10 uM incubated for 15 mins followed by incubation with EFFLUX-ID Green Detection Reagent and Hoeschst-33342 dye and measured after 30 mins by fluorescence analysis; conditions: hct-15, 0.25 h, dose 0.1-10 µM; how it was run: as §1

inhibition (INH) [1] | inhibition (INH) [2] | inhibition (INH) [3] | inhibition (INH) [4] | Compound
Not Active | Active | Active | Active | O=C(Nc1ccc(Cl)c(Cl)c1)c1ccccc1OCc1nc2cc3cccnc3cc2nc1COc1ccccc1C(=O)Nc1ccc(Cl)c(Cl)c1
Not Active | Active | Active | Active | COc1ccc(NC(=O)c2ccccc2OCc2nc3cc4cccnc4cc3nc2COc2ccccc2C(=O)Nc2ccc(OC)cc2)cc1
Not Active | Active | Active | Active | COc1cc(NC(=O)c2cc(Cl)ccc2OCc2nc3cc4cccnc4cc3nc2COc2ccc(Cl)cc2C(=O)Nc2cc(OC)cc(OC)c2)cc(OC)c1
Not Active | Active | Active | Active | COc1ccc(NC(=O)c2cc(Cl)ccc2OCc2nc3cc4cccnc4cc3nc2COc2ccc(Cl)cc2C(=O)Nc2ccc(OC)cc2)cc1

Continued, molecule first:

Compound | inhibition (INH) [1] | inhibition (INH) [2] | inhibition (INH) [3] | inhibition (INH) [4]
COC(=O)c1ccc(OCc2nc3cc4cccnc4cc3nc2COc2ccc(C(=O)OC)cc2OC)c(OC)c1 | Not Active | Active | Active | Active
N#Cc1ccc(OCc2nc3cc4cccnc4cc3nc2COc2ccc(C#N)cc2)cc1 | Not Active | Active | Active | Active
COc1cc(NC(=O)c2cc(Cl)ccc2OCc2nc3cc4cccnc4cc3nc2COc2ccc(Cl)cc2C(=O)Nc2cc(OC)c(OC)c(OC)c2)cc(OC)c1OC | Not Active | Active | Active | Active
COC(=O)c1ccccc1SCc1nc2cc3cccnc3cc2nc1CSc1ccccc1C(=O)OC | Not Active | Active | Active | Active
